Results as given in ChEMBL document CHEMBL3091366, “New 5-Aryl-1H-imidazoles display in vitro antitumor activity against apoptosis-resistant cancer models, including melanomas, through mitochondrial targeting” (J Med Chem, 2013).

Legend:
PC-3 = experiment: Cytotoxicity against apoptotic-sensitive human PC3 cells assessed as growth inhibition after 72 hrs by MTT-based colorimetric assay; assay type: functional, cell-based; settings: Homo sapiens, PC-3, 72 h
Outline: (§1)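 MTT colorimetric assay, 72 h exposure to the fumarate salt. Read-out is reduction of MTT to formazan by living cells. IC50 is the concentration that reduces the whole cell population by 50%. Six replicates per condition. Where compounds were not tested on every line, apoptosis-sensitive lines were PC3, MCF-7, LoVo and B16F10, and apoptosis-resistant lines were U373, T98G, A549 and SK-MEL-28.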

B16-F10 = experiment: Cytotoxicity against apoptotic-sensitive mouse B16F10 cells assessed as growth inhibition after 72 hrs by MTT-based colorimetric assay; assay type: functional, cell-based; settings: B16-F10, 72 h; outline: as §1
T98G = experiment: Cytotoxicity against apoptotic-resistant human T98G cells assessed as growth inhibition after 72 hrs by MTT-based colorimetric assay; assay type: functional, cell-based; settings: Homo sapiens, T98G, 72 h; outline: as §1
MCF7 = experiment: Cytotoxicity against apoptotic-sensitive human MCF7 cells assessed as growth inhibition after 72 hrs by MTT-based colorimetric assay; assay type: functional, cell-based; settings: Homo sapiens, MCF7, 72 h; outline: as §1
LoVo = experiment: Cytotoxicity against apoptotic-sensitive human LoVo cells assessed as growth inhibition after 72 hrs by MTT-based colorimetric assay; assay type: functional, cell-based; settings: Homo sapiens, LoVo, 72 h; outline: as §1
A549 = experiment: Cytotoxicity against apoptotic-resistant human A549 cells assessed as growth inhibition after 72 hrs by MTT-based colorimetric assay; assay type: functional, cell-based; settings: Homo sapiens, A549, 72 h; outline: as §1
SK-MEL-28 = experiment: Cytotoxicity against apoptotic-resistant human SK-MEL-28 cells assessed as growth inhibition after 72 hrs by MTT-based colorimetric assay; assay type: functional, cell-based; settings: Homo sapiens, SK-MEL-28, 72 h; outline: as §1
[1] = Cytotoxicity against apoptotic-resistant human U373 cells assessed as growth inhibition after 72 hrs by MTT-based colorimetric assay; assay type: functional, cell-based, U-373MG ATCC; settings: Homo sapiens, U373 MG, 72 h; outline: as §1

| SMILES | IC50 (PC-3) | IC50 (B16-F10) | IC50 (T98G) | IC50 (MCF7) | IC50 (LoVo) | IC50 (A549) | IC50 (SK-MEL-28) | IC50 [1] |
| --- | --- | --- | --- | --- | --- | --- | --- | --- |
| C#CCCCCOc1ncc(-c2ccccc2OC)n1C | 21 µM | 34 µM | 35 µM | 10 µM | 11 µM | 22 µM | 38 µM |  |
| C=CCCCCOc1ncc(-c2cccc(OC)c2OC)n1C | 36 µM | 27 µM | 35 µM | 28 µM | 11 µM | 43 µM | 27 µM |  |
| COc1ccccc1-c1cnc(OCC(F)(F)C(F)(F)C(F)(F)C(F)(F)C(F)(F)F)n1C | 72 µM | 38 µM | 78 µM | 63 µM | 51 µM | 83 µM | 66 µM |  |
| C=CCCCCOc1ncc(I)n1C | > 100 µM | 51 µM | > 100 µM | > 100 µM | 84 µM | > 100 µM | > 100 µM |  |
| C=CCCCCOc1ncc(-c2ccc(Cl)cc2OC)n1C | 36 µM | 43 µM | 67 µM | 37 µM | 35 µM | 47 µM | 50 µM |  |
| C=CCCCCOc1ncc(-c2cc(C(F)(F)F)ccc2OC)n1C | 57 µM | 59 µM | 88 µM | 61 µM | 51 µM | 62 µM | 56 µM |  |
| COc1ccc(C)cc1-c1cnc(OCCCCc2ccccc2)n1C | 43 µM | 34 µM | 44 µM | 28 µM | 27 µM | 40 µM | 42 µM |  |
| Cn1c2cnc1OCCCCCCCCCOc1ccccc1-2 | 61 µM |  | 74 µM | 71 µM | 34 µM | 69 µM | 72 µM | 78 µM |
| C=CCCCCOc1ccccc1-c1cnc(OCCC=C)n1C | 19 µM |  | 29 µM | 8 µM | 12 µM | 9 µM | 17 µM | 33 µM |
| C=CCCOc1ccccc1-c1cnc(S(=O)(=O)c2ccccc2)n1C | 42 µM |  | > 100 µM | 67 µM | 32 µM | 73 µM | 60 µM | > 100 µM |
| C=CCCCCOc1ccccc1-c1cnc(S(=O)(=O)c2ccccc2)n1C | 33 µM |  | 71 µM | 25 µM | 27 µM | 38 µM | 38 µM | 63 µM |
| Cn1c2cnc1OCCCCCCCCOc1ccc(F)cc1-2 | 52 µM |  | 77 µM | 52 µM | 43 µM | 58 µM | 72 µM | 73 µM |
| Cn1c2cnc1OCCCCCCCCOc1cc(F)ccc1-2 | 46 µM |  | 69 µM | 35 µM | 32 µM | 43 µM | 58 µM | 70 µM |
| Cn1c2cnc1OCCCCCCCCOc1cc3ccccc3cc1-2 | 25 µM |  | 32 µM | 19 µM | 16 µM | 26 µM | 23 µM | 24 µM |
| C=CCCCCOc1cc(F)ccc1-c1cnc(OCCC=C)n1C | 64 µM |  | > 100 µM | 59 µM | 45 µM | 74 µM | 83 µM | > 100 µM |
| C=CCCCCOc1ccccc1-c1cnc(OCCOCC=C)n1C | 36 µM |  | 65 µM | 32 µM | 26 µM | 34 µM | 59 µM | 60 µM |
| C=CCCCCOc1ccccc1-c1cnc(OCCCC=C)n1C | 28 µM |  | 3 µM | 7 µM | 4 µM | 3 µM | 19 µM | 5 µM |
| Cc1ccc2c(c1)-c1cnc(n1C)OCCCCCCCCO2 | 36 µM |  | 63 µM | 34 µM | 34 µM | 41 µM | 55 µM | 57 µM |
